UBC13 inh = UBC13 polyubiquitin chain formation inhibitors, primary screen, biochemical, TR-FRET, uHTS. inhibition, % at 20 µM. hit rate 0.47% among 330,000; in the data active = inhibition above about 45%, passing the limit was not always enough
CHOP UPR activ = activators of apoptotic CHOP UPR arm, primary screen, cell-based, CHO-CHOP luciferase reporter, luminescence, uHTS; AID 449763, 2010; activation, % at 10 µM; hit rate 0.34% among 330,000; UPR activation; percent of tunicamycin response over DMSO baseline;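 active = at 10 µM dose, activation of 40% or more, normalized to positive control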;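 note: 100% = tunicamycin at 10 µg/mL and 0% = DMSO alone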
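Test system: CHO-CHOP cells, stable luciferase reporter of PERK-eIF2a-CHOP signalling | Quantity: 500 CHO-CHOP cells per well | Buffer or medium: F12 plus 10% serum | Compound dosing: 10 µM single point, 0.5% DMSO | Schedule: 6 h compound treatment, 37 °C | Signal: Luciferase luminescence | Control set: Tunicamycin high control, DMSO low control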
XBP1 UPR activ = activators of adaptive XBP1 UPR arm, primary screen, cell-based, CHO-XBP1 luciferase reporter, luminescence, uHTS. AID 463104, 2010. hit rate 0.33% among 330,000. activation, % at 20 µM. IRE1-XBP1 UPR activation; percent of tunicamycin response, DMSO as zero;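 active = versus positive control, 20 µM dose yields 30% or more activation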;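 note: 100% = tunicamycin at 10 µg/mL and 0% = DMSO only wells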
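Signal: luciferase luminescence; Assay system: CHO-XBP1 luciferase reporter cells; Amount: one thousand reporter cells per well; Dosing: 20 µM single concentration, DMSO 1%; Benchmarks: high control tunicamycin 10 µg/mL final, low control DMSO vehicle only; Schedule: 6 h compound exposure at 37 °C, 5% CO2; Evaluation: percent activation relative to tunicamycin reference.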
Mdm2-MdmX inh = inhibitors of human Mdm2-MdmX association, primary screen, cell-based, luminescence, split luciferase, SaOS-2, uHTS | Protein Mdm4 (Homo sapiens) + E3 ubiquitin-protein ligase Mdm2 (Homo sapiens), … | SaOS-2 split-luciferase Mdm2/MdmX complementation | inhibition, % at 8 µM | hit rate 3% among 330,000;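 active = inhibition of at least 50% at 8 µM in the primary screen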
Apaf-1 inh = inhibitors of human Apaf-1 apoptosome, primary screen, biochemical, DEVD-Rh110 fluorescence, uHTS | AID 489030, 2010 | reconstituted apoptosome caspase-3 activity | inhibition, % at 20 µM | Apoptotic protease-activating factor 1 (Homo sapiens), O14727 | hit rate 0.71% among 330,000; active = inhibition of at least 40% at 20 µM;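 note: plate controls were DMSO wells for no effect and DEVD-CHO caspase inhibitor wells for full effect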
Target sequence (O14727 whole entry, looked up): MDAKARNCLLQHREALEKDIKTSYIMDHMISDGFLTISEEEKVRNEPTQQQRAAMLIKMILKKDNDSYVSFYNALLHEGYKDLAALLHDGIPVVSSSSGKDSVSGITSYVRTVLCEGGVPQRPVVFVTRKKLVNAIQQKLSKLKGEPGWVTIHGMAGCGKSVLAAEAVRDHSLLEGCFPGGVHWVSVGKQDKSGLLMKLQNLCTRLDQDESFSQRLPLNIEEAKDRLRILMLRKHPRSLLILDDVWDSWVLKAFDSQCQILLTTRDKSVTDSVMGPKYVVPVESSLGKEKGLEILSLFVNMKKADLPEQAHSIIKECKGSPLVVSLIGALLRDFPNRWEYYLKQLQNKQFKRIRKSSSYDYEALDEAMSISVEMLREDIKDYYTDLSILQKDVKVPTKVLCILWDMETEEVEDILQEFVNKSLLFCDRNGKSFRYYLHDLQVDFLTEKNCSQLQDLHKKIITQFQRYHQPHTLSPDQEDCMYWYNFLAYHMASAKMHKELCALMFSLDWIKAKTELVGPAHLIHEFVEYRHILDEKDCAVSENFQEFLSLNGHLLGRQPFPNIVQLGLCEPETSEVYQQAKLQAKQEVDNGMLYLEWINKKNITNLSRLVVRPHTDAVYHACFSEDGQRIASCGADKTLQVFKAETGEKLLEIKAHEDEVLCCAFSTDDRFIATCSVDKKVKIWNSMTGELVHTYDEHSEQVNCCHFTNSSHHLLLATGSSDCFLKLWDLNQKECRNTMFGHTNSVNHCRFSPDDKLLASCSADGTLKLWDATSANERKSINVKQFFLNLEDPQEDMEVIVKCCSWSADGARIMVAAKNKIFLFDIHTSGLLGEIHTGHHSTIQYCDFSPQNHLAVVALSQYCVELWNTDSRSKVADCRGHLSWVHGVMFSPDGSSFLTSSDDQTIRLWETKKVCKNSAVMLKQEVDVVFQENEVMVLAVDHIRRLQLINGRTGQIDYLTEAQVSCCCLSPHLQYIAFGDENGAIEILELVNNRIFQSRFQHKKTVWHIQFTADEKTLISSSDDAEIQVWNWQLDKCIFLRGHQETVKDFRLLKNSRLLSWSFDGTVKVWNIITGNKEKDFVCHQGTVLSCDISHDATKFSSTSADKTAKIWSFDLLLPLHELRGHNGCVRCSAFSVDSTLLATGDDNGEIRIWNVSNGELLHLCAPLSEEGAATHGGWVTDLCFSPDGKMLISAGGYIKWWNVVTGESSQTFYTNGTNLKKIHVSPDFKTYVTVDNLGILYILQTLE
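Material: cell-free apoptosome with Apaf-1, procaspase-3 and caspase-9; Buffer or medium: Hepes pH 7.5 with detergent and BSA; Reagent: cytochrome c trigger plus (Z-DEVD)2-Rh110 caspase-3 substrate; Times: compound with Apaf-1, dATP, procaspase-3 30 min, then 50 min reaction, room temperature; Technique: Rh110 fluorescence intensity.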
Mdm2-MdmX conf = Mdm2-MdmX complex disruptors, retested hits, confirmation, luminescence, single concentration; shares compounds with Mdm2-MdmX inh; Mdm2-MdmX binding, luminescent assay; inhibition, % at 8 µM; hit rate 55% among 10,000; in the data active = inhibition above about 40%
Full FLuc ctr = full-length luciferase signal inhibition, confirmation, counter-screen for Mdm2/MdmX interaction inhibitor project, cell-based, single concentration, SaOS-2; shares compounds with Mdm2-MdmX inh; SaOS-2 full-length luciferase counterscreen, luminescence; inhibition, % at 8 µM; hit rate 77% among 6,200;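 active = mean inhibition at 8 µM reaching about 37%, which flags the compound as non-specific, limit read from the data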;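 note: p53-null SaOS-2 cells with luciferase driven by a doxycycline-inducible promoter; compound on cells about two nights before reading with doxycycline added after day one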
An asterisk follows results filed as active; x = not tested or not shown. Hits are enriched below; roughly 4.1% of the tested compounds scored in any of these assays.

SMILES	UBC13 inh	CHOP UPR activ	XBP1 UPR activ	Mdm2-MdmX inh	Apaf-1 inh	Mdm2-MdmX conf	Full FLuc ctr
N#CCCN(C(=O)COC(=O)CNS(=O)(=O)c1ccc2ccccc2c1)c1ccccc1	3	-3	-1	18	-5	x	x
O=C(NC1CCCCC1)C(c1ccncc1)N(Cc1ccc(F)cc1)C(=O)c1ccccn1 (stereo unspecified)	-3	-1	-1	-9	4	x	x
COC(=O)[C@]1(Cc2ccccc2)N[C@H](c2ccc(-c3cccc(Cl)c3)cc2)[C@@H]2C(=O)N(C)C(=O)[C@@H]21	-6	3	0	55*	19	36	74*
CC(=O)NC(c1cccs1)c1cc(F)c2cccnc2c1O (stereo unspecified)	-8	-3	-2	63*	1	67*	30
Cc1ccc(NC(=O)c2nc[nH]c2C(=O)NCCCCCCNC(=O)c2[nH]cnc2C(=O)Nc2ccc(C)cc2)cc1	-10	3	10	70*	8	11	x
COc1cc(OC)cc(C(=O)NC(=S)Nc2nc(-c3cc4ccccc4o3)cs2)c1	-10	2	22	65*	-24	0	x
O=C(NC1CCCCC1)c1sc(=S)n2c1[nH]c(=O)c1ccccc12	-12	1	0	70*	6	21	x
Cc1cc(-c2ccc(C)c(S(=O)(=O)NCCc3ccc(S(N)(=O)=O)cc3)c2)on1	5	3	-2	14	-13	x	x
COC(=O)c1c(NC(=O)C(=O)N2CCOCC2)sc2c1CCCC2	3	0	-1	30	10	x	x
O=C(CN1C(=O)NC2(CCc3ccccc32)C1=O)NCc1ccc(F)cc1 (stereo unspecified)	-4	3	-2	-7	-4	x	x
O=C1C=CC(O)(c2cc(=O)c3c(O)cc(O)cc3o2)C=C1	5	-8	-5	99*	2	66*	48*
C/C(=N\NC(=O)c1cc(C)oc1C)c1ccc(C)c([N+](=O)[O-])c1	-10	1	8	96*	-1	-13	x
Cc1ccc(Cl)cc1N1CCN(C(=O)CN(C2CCCCC2)S(C)(=O)=O)CC1	-6	1	0	0	28	x	x
COc1cc(/C=N/NC(N)=S)ccc1OCC(=O)Nc1ccc(C)cc1	4	0	1	-14	-7	x	x
CCN(c1ccc(OC)cc1)c1ncnc2nc[nH]c12	-2	-2	-1	63*	9	66*	36*
Cc1ccc2c(SCC(=O)NCc3ccco3)nc(-c3ccc(F)cc3)nc2c1	-6	-2	-2	82*	0	-6	x
COc1cccc(-c2ccc(-c3noc(-c4ccccc4F)n3)c(OC)n2)c1	28	3	2	-7	-5	x	x
CCN(CC)c1ccc2cc(-c3nnc(-c4ccccc4)o3)c(=O)oc2c1	9	6	-4	-37	23	x	x
CCCC(=O)Nc1cccc(S(=O)(=O)N(C)c2ccccc2)c1	4	0	-3	20	-6	x	x
CN(c1cccc(Cl)c1)S(=O)(=O)c1cccc(C(=O)Nc2nc3ccccc3[nH]2)c1	-20	11	-1	81*	9	36	58*
Cc1ccc(/C=N/N2CCN(C3c4ccccc4-c4ccccc43)CC2)o1	-4	1	0	13	6	x	x
CCN(CC(=O)NCc1cccs1)C(=O)CCCOc1ccccc1	7	-3	-2	13	19	x	x
COc1ccc(NC(=O)C(=O)NCCC2CCCCN2S(=O)(=O)c2cccs2)cc1 (stereo unspecified)	4	0	0	52*	8	73*	75*
O=C(Nc1c(F)cccc1F)c1cnc(N2CCN(c3ccccn3)CC2)c2ccccc12	24	1	4	57*	11	32	x
O=c1c2ccccc2nc(/C=C/c2cc(Br)ccc2O)n1CCO	6	1	-1	65*	-11	57*	32
SMILES	UBC13 inh	CHOP UPR activ	XBP1 UPR activ	Mdm2-MdmX inh	Apaf-1 inh	Mdm2-MdmX conf	Full FLuc ctr
N/C(=N\OC(=O)c1ccc(F)cc1)c1ccccc1	15	-8	-6	-73	-8	x	x
O=C(c1ccc(Cl)cc1)C(CN1CCCCC1)c1ccccc1 (stereo unspecified)	3	203*	-8	94*	1	55*	42*
CCN(CC)CCN(C(=O)CCS(=O)(=O)c1ccccc1)c1nc2c(C)cc(C)cc2s1	10	30	-4	51*	4	37	87*
CCCc1cc2c(cc1NC(=O)c1ccco1)OCO2	2	0	0	26	-7	x	x
O=C1c2ccccc2S(=O)(=O)N1Cc1ccccc1[N+](=O)[O-]	1	1	-4	20	-6	x	x
CCc1ccc(Nc2ccc3nonc3c2[N+](=O)[O-])cc1	-4	-2	1	12	-15	x	x
CCCCCCSc1ccc([C@H]2N[C@@](CC(C)C)(C(=O)OC)[C@H]3C(=O)N(CC)C(=O)[C@@H]23)cc1	-1	-1	-3	26	25	x	x
CCN1C(=NCC(C)C)N[C@@H](c2cccc(C(F)(F)F)c2)C(C(=O)OC)=C1C	28	-1	-3	57*	5	33	60*
CCCN(C(=O)CCSc1ccc(F)cc1)c1c(N)n(Cc2ccccc2)c(=O)[nH]c1=O	-3	0	-2	6	-3	x	x
N#CC(C(=O)Nc1cccc(Cl)c1)=C1Nc2ccccc2N1	5	2	8	24	-7	x	x
O=C(N/N=C/c1ccc(OCc2ccccc2)cc1)c1ccncc1	-16	3	2	-37	8	x	x
CC(=O)Oc1c(I)cc(I)cc1C(=O)Nc1ccc(Cl)cc1	-13	-1	-5	90*	27	53*	19
CC(=O)N1N=C(c2cccc(Cl)c2)OC1c1cccc([N+](=O)[O-])c1 (stereo unspecified)	-7	0	-2	65*	20	-15	x
C=CCC[C@H](Cc1ccc(F)cc1)C(=O)O[C@H](CNC(=O)[C@@H](CC=C)CC(=O)N(CCO)Cc1ccccc1)c1ccccc1	4	7	-3	63*	23	32	x
